Assay results reported in ChEMBL document CHEMBL1949657, “Chemical modification of the multitarget neuroprotective compound fisetin” (J Med Chem, 2012).
Activity calls are given as the source filed them.

Experiments:
[1] = tested on: HT-22; test: Neuroprotective activity against glutamate-induced GSH loss in mouse HT22 cells assessed as intracellular GSH level at 1 to 10 uM after 24 hrs; assay type: functional, cell-based
Outline: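 HT22 cells given derivatives (1–10 μM) with 5 mM glutamate. After 24 h, cell extracts analysed for total intracellular GSH by chemical assay. Fisetin 10 μM as positive control. Tested twice; positives tested a third time.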

[2] = tested on: HT-22; test: Neuroprotective activity in mouse HT22 cells assessed as reduction in IAA-induced ischemia after 24 hrs by MTT assay; assay type: functional, cell-based
Outline: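 HT22 cells seeded at 5×10^3/well. Next day switched to DMEM + 7.5% DFCS with 20 μM IAA ± derivative doses for 2 h, then IAA-free medium with derivative for 20 h. MTT 2.5 μg/ml for 4 h at 37 °C, solubilised in DMF/SDS pH 4.7, A570 read. Controls for compound toxicity and assay interference. EC50 from dose series; tested twice, third time if EC50 < 1 μM.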

[3] = tested on: PC-12; test: Neurotrophic activity in rat PC12 cells assessed as neurite outgrowth at 1 to 10 uM after 24 hrs; assay type: functional, cell-based
Outline: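 PC12 cells in N2 medium given derivatives (1–10 μM) for 24 h, fisetin 10 μM as positive control. 100 cells counted in each of three fields. A cell scored positive with ≥1 neurite longer than one cell-body diameter. Tested twice; positives tested a third time.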

[4] = tested on: N9; test: Antiinflammatory activity in mouse N9 cells assessed as reduction of LPS-induced microglial activation at 1 to 10 uM measured as nitrite level after 24 hrs by Griess reagent-based assay; assay type: functional; design: scale not given: the % may be the effect or the level left
Outline: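 N9 microglia in DME with 7.5% DFCS, given 10 μg/ml LPS alone or with derivatives (1–10 μM) for 24 h. Medium spun to remove floating cells, then nitrite measured with Griess reagent, 10 min at room temperature, absorbance 550 nm. Fisetin 10 μM as positive control. Tested twice; positives tested a third time.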

[5] = Antioxidant activity against ABTS radical assessed as trolox equivalent after 4 mins by TEAC assay; assay type: functional
Outline: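 ABTS radical cation formed overnight with potassium persulfate and diluted to OD ~0.7 at 734 nm, then mixed with derivative in ethanol. Loss of A734 followed over 4 min. TEAC = slope of % absorbance inhibition vs concentration divided by the slope for Trolox.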

[6] = Mus musculus, HT-22, 24 h, read-out: EC50

Structure (SMILES) | Activity [1] | EC50 [2, 6] [nM] | Activity [3] | Activity [4] [%] | Activity [5] [equiv] | EC50 ([2]; ht-22)
COc1cc(-c2oc3c(ccc4ccccc43)c(=O)c2O)ccc1OCc1ccccc1 | inactive | 80 | Active | 88 | 0 | 
CCOc1ccc(/C=C/C(=O)c2ccc3ccccc3c2O)cc1OCC | inactive |  | inactive | 5 | 0.12 | Not Active
COc1cc(-c2ccc(N3CCCC3)cc2)nc2ccccc12 | inactive |  | inactive | 67 | 0.27 | Not Active
COc1cc(-c2cc(=O)c3ccc4ccccc4c3o2)ccc1O | inactive | 40 | inactive | 19 | 0.2 | 
O=c1c(O)c(-c2ccc(N3CCCC3)cc2)oc2c1ccc1ccccc12 | inactive | 70 | Active | 26 | 1.44 | 
COc1ccc(-c2cc(OC)c3ccccc3n2)cc1O | inactive |  | inactive | 69 | 0.24 | Not Active
Cc1cc2oc(-c3ccc(O)c(O)c3)c(O)c(=O)c2cc1C | inactive | 500 | inactive | 82 | 1.89 | 
CC(C)Oc1cc(-c2ccc(N3CCCC3)cc2)nc2ccccc12 | inactive | 500 | inactive | 67 | 0.27 | 
CC(C)Oc1cc(-c2ccc(O)cc2O)nc2ccccc12 | inactive | 210 | inactive | 64 | 0.27 | 
CN(C)c1ccc(-c2cc(=O)c3ccc4ccccc4c3o2)cc1 | inactive | 250 | inactive | 35 | 0.24 | 
COc1cc(-c2oc3c(ccc4ccccc43)c(=O)c2O)ccc1O | inactive | > 500 | Active | 78 | 0.63 | 
COc1cc(-c2oc3cc(C)c(C)cc3c(=O)c2O)ccc1OCc1ccccc1 | inactive | 170 | inactive | 14 | 0.27 | 
Cc1cc(O)c(C(=O)/C=C/c2ccc(O)cc2O)cc1C | inactive | 50 | Active | 53 | 0.93 | 
CCOc1cc(-c2ccc(O)c(O)c2)nc2ccccc12 | Active | 20 | Active | 90 | 0.9 | 
COc1cc(-c2cc(OC)c3ccccc3n2)ccc1O | inactive | 500 | inactive | 90 | 0.15 | 
O=c1cc(-c2ccc(N3CCCC3)cc2)oc2c1ccc1ccccc12 | inactive | 200 | inactive | 23 | 0.03 | 
Cc1cc2oc(-c3ccc(N(C)C)cc3)cc(=O)c2cc1C | inactive | > 500 | inactive | 8 | 0 | 
CCOc1ccc(-c2oc3cc(C)c(C)cc3c(=O)c2O)cc1OCC | inactive | 500 | inactive | 11 | 0.84 | 
Cc1cc2oc(-c3ccc(O)cc3O)cc(=O)c2cc1C | inactive | > 500 | inactive | 5 | 0.15 | 
CCOc1ccc(-c2cc(OC)c3ccccc3n2)cc1OCC | inactive |  | inactive | 76 | 0.12 | Not Active
